Test results reported in ChEMBL document CHEMBL4184148 (Bioorg Med Chem Lett, 2017).

Assays:
[1] = tested on: Phosphatidylinositol 4,5-bisphosphate 3-kinase catalytic subunit alpha isoform (Homo sapiens), P42336 [I800L]; assay: Binding affinity to human partial length PIK3CA I800L mutant (R108 to N1068 residues) expressed in HEK293 cells at 1 uM by Kinomescan method relative to control; assay type: cell-based
[2] = target: Mitogen-activated protein kinase kinase kinase 4 (Homo sapiens) (UniProt Q9Y6R4); assay: Binding affinity to wild-type human partial length MAP3K4 (G1319 to E1608 residues) expressed in Escherichia coli BL21 at 1 uM by Kinomescan method relative to control
Chain of Mitogen-activated protein kinase kinase kinase 4 (Homo sapiens) (Q9Y6R4 whole entry, the tested form may be a part): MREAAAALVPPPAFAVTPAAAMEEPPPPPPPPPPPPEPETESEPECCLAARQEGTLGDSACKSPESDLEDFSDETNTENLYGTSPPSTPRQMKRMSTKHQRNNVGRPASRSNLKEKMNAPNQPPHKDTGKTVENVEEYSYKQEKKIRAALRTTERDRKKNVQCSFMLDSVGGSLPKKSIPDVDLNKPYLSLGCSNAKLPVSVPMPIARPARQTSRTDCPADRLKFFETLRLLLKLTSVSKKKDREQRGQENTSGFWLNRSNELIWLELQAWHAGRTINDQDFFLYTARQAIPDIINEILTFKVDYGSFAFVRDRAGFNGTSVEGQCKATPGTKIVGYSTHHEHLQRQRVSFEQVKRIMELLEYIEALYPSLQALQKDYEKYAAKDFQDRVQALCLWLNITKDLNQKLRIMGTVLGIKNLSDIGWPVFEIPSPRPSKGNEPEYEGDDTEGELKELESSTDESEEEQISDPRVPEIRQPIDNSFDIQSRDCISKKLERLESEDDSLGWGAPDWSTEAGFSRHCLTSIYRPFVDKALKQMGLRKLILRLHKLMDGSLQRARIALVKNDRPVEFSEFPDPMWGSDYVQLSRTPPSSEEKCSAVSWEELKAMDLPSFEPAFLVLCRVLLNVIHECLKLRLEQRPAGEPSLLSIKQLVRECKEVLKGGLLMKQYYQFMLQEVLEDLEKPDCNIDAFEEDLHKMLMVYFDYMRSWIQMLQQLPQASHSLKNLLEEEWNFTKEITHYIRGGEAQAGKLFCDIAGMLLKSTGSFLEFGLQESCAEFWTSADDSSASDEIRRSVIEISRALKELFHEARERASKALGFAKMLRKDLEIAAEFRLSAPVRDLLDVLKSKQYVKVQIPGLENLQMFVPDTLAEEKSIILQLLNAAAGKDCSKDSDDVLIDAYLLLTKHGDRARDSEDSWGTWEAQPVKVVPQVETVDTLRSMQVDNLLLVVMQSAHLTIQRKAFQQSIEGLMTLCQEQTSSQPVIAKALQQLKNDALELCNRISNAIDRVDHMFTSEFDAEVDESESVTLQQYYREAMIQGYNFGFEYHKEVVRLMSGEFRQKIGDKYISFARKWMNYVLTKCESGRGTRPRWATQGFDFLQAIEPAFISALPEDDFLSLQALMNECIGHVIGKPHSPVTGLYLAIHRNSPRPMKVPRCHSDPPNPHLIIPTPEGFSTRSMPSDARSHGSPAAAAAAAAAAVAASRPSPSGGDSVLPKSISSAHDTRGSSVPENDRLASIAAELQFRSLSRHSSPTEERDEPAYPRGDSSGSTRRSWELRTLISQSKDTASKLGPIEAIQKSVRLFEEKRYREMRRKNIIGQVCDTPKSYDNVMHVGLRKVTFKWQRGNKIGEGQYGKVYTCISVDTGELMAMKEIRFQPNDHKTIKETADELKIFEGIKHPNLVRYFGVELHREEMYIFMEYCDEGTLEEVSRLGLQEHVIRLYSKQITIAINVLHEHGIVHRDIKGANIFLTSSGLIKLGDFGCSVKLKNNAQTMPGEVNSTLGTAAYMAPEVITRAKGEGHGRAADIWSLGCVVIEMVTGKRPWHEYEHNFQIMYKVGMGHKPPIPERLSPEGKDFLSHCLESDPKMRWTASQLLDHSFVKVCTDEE

HEK293 = assay: Cytotoxicity against human HEK293 cells assessed as reduction in cell viability after 72 hrs by CellTiter-Glo assay; assay type: cell-based; settings: HEK293, 72 h
Outline: (§1)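 Cells were treated across a dose-response range for 72 h, and viability was read by CellTiter-Glo luminescence. Measurements were made in triplicate and reported with standard error.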

[3] = target: Tyrosine-protein kinase Blk (Homo sapiens) (UniProt P51451); assay: Binding affinity to wild-type human partial length BLK (G211 to L503 residues) expressed in Escherichia coli BL21 at 1 uM by Kinomescan method relative to control
Chain of Tyrosine-protein kinase Blk (Homo sapiens) (P51451 2-505 limits assumed): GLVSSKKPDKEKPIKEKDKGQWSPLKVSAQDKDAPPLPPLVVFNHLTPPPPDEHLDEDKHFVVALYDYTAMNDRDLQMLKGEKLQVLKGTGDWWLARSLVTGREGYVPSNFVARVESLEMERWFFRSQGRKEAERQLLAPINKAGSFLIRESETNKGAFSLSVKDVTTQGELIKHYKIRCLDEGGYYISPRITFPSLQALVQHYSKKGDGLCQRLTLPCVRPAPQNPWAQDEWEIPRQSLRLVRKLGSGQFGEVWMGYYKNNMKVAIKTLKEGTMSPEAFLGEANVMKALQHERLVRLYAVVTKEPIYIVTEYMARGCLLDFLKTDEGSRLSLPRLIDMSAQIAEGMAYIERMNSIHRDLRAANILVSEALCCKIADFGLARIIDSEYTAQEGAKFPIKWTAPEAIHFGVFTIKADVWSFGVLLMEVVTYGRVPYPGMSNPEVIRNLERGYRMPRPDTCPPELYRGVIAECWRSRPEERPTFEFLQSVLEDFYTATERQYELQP

[4] = target: Serine/threonine-protein kinase TAO3 (Homo sapiens) (UniProt Q9H2K8); assay: Binding affinity to wild-type human partial length TAOK3 (M1 to T316 residues) expressed in HEK293 cells at 1 uM by Kinomescan method relative to control; assay type: cell-based
Chain of Serine/threonine-protein kinase TAO3 (Homo sapiens) (Q9H2K8 whole entry, the tested form may be a part): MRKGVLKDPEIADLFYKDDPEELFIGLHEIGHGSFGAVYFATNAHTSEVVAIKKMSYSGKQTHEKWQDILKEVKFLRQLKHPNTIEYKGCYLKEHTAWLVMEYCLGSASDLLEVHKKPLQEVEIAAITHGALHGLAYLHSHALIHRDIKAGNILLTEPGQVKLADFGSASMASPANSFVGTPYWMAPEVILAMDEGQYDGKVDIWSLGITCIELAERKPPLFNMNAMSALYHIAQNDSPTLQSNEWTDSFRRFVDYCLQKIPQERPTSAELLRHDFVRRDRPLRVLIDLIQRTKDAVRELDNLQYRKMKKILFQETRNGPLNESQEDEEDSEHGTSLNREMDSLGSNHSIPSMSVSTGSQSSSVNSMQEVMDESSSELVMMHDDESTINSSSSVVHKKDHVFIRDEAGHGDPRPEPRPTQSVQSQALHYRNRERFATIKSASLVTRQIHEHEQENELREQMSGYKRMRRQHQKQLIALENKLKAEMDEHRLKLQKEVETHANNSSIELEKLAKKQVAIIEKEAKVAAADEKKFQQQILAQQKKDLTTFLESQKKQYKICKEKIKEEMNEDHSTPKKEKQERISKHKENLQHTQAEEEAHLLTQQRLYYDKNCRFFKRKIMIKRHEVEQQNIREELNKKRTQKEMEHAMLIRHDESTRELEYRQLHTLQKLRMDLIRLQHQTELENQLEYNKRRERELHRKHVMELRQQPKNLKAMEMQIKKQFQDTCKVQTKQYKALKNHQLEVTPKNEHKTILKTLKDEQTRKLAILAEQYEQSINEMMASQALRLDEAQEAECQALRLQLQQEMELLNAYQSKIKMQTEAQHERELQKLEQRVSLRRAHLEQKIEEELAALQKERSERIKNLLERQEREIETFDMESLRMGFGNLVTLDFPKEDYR

[5] = target: Dual specificity mitogen-activated protein kinase kinase 2 (Homo sapiens) (UniProt P36507); assay: Binding affinity to wild-type human full length MEK2 (M1 to V400 residues) expressed in HEK293 cells at 1 uM by Kinomescan method relative to control; assay type: cell-based
Chain of Dual specificity mitogen-activated protein kinase kinase 2 (Homo sapiens) (P36507 whole entry, the tested form may be a part): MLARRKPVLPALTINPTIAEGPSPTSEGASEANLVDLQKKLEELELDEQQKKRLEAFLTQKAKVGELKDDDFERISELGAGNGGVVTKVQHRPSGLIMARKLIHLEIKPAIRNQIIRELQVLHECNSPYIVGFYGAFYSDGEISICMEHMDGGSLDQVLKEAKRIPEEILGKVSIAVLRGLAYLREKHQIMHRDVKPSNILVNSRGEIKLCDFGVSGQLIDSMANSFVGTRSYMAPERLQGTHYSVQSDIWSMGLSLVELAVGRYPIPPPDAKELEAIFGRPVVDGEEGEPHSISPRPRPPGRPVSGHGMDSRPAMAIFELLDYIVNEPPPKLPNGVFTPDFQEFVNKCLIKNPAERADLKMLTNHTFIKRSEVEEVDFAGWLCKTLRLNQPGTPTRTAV
Outline: (§2)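 Run as one kinome-wide competition binding panel with each compound at a single fixed concentration. Results were plotted as a kinome-wide selectivity map.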

[6] = target: Tyrosine-protein kinase Tec (Homo sapiens) (UniProt P42680); assay: Binding affinity to wild-type human partial length TEC (L341 to D620 residues) expressed in Escherichia coli BL21 at 1 uM by Kinomescan method relative to control
Chain of Tyrosine-protein kinase Tec (Homo sapiens) (P42680 whole entry, the tested form may be a part): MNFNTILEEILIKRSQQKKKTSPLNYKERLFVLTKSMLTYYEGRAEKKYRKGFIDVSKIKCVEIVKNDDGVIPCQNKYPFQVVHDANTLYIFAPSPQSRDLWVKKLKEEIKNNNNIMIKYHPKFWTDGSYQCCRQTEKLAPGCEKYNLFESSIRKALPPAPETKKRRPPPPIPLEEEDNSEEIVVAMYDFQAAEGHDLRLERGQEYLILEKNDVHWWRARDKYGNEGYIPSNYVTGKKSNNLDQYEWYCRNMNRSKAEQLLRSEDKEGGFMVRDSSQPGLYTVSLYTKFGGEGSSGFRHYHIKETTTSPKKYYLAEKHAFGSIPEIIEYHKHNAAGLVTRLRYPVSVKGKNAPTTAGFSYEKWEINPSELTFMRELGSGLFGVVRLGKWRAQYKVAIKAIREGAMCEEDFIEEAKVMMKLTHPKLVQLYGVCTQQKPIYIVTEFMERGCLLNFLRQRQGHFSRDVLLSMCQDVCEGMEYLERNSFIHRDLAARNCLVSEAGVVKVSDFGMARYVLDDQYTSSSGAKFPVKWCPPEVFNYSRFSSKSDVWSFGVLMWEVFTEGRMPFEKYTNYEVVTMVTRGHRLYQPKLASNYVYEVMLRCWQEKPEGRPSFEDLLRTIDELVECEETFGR

[7] = target: Activated CDC42 kinase 1 (Homo sapiens) (UniProt Q07912); assay: Binding affinity to wild-type human partial length TNK2 (S159 to D474 residues) expressed in Escherichia coli BL21 at 1 uM by Kinomescan method relative to control
[8] = target: Serine/threonine-protein kinase Sgk3 (Homo sapiens) (UniProt Q96BR1); assay: Binding affinity to wild-type human partial length SGK3 (M119 to L496 residues) expressed in HEK293 cells at 1 uM by Kinomescan method relative to control; assay type: cell-based
Chain of Serine/threonine-protein kinase Sgk3 (Homo sapiens) (Q96BR1 whole entry, the tested form may be a part): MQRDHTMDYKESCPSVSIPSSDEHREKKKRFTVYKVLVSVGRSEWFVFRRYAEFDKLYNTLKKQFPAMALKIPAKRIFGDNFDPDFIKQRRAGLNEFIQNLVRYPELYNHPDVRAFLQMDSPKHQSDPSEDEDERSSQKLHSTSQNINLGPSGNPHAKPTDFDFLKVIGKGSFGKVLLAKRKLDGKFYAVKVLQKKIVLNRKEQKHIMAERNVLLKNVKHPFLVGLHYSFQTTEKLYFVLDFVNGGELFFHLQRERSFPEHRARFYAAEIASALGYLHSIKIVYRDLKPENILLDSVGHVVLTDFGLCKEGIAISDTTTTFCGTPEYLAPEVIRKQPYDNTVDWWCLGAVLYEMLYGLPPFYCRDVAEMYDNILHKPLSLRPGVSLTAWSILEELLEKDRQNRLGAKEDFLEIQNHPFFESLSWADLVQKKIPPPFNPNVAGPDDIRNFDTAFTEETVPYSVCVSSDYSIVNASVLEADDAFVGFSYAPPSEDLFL

[9] = target: Tyrosine-protein kinase CSK (Homo sapiens) (UniProt P41240); assay: Binding affinity to wild-type human full length CSK (M1 to L450 residues) expressed in Escherichia coli BL21 at 1 uM by Kinomescan method relative to control; outline: as §2
Chain of Tyrosine-protein kinase CSK (Homo sapiens) (P41240 2-450 limits assumed): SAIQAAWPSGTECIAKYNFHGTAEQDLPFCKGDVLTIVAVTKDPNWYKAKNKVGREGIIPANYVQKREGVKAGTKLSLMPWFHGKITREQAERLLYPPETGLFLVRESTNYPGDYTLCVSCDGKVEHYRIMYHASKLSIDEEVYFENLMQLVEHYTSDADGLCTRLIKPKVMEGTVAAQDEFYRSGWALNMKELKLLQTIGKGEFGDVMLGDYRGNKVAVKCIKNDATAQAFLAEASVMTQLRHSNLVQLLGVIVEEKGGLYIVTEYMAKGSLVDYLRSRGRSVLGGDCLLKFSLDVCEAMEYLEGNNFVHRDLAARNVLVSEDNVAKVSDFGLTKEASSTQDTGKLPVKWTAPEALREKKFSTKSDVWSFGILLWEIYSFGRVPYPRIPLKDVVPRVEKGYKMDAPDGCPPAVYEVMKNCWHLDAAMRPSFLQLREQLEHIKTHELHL

HCT-116 [10] = assay: Cytotoxicity against human HCT116 cells assessed as reduction in cell viability up to 33.3 uM after 72 hrs by CellTiter-Glo assay relative to control; assay type: functional
PC-3 = assay: Cytotoxicity against human PC3 cells assessed as reduction in cell viability up to 33.3 uM after 72 hrs by CellTiter-Glo assay relative to control; assay type: functional
HCT-116 [11] = assay: Cytotoxicity against human HCT116 cells assessed as reduction in cell viability after 72 hrs by CellTiter-Glo assay; assay type: functional, cell-based; settings: HCT-116, 72 h; outline: as §1

| SMILES | Activity [1] [%] | Activity [2] [%] | IC50 (HEK293) [nM] | Activity [3] [%] | Activity [4] [%] | Activity [5] [%] | Activity [6] [%] | Activity [7] [%] | Activity [8] [%] | Activity [9] [%] | Activity (HCT-116 [10]) [%] | Activity (PC-3) [%] | IC50 (HCT-116 [11]) [nM] |
| --- | --- | --- | --- | --- | --- | --- | --- | --- | --- | --- | --- | --- | --- |
| CCC(=O)Nc1ccc(C(=O)Nc2ccc(Nc3ncc4c(n3)N(C)c3ccc(C)cc3C(=O)N4C)cc2)cc1 | 78 | 100 | 100 | 74 | 92 | 72 | 93 | 86 | 81 | 93 |  |  |  |
| C=CC(=O)Nc1ccc(C(=O)Nc2ccc(Nc3ncc4c(n3)N(C)c3ccc(C)cc3C(=O)N4C)cc2)cc1 | 76 | 100 |  | 96 | 95 | 86 | 100 | 96 | 79 | 84 | 50 | 50 | 845 |
